# Data: ChEMBL document CHEMBL5303300, “EUbOPEN Chemogenomics Library - Multiplex” (2023)
# “And” between values parts separate entries of the source, which are not always exact repeats. Equal entries are not always repeated.
# System: HEK-293T
# Experiment: Multiplex assay against HEK293T
# Format: toxicity, cell-based
# Conditions: human, number of replicates 2
# How it was run: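 Live cells were stained at seeding with Hoechst33342, BioTracker Green Microtubule Cytoskeleton Dye, MitoTracker Red and Annexin V Alexa Fluor 680. Following compound addition, they were imaged on a CQ1 microscope at 37°C and 5% CO2 and gated by CellPathfinder machine learning into Hoechst high-intensity objects or normal cells, with normal cells split into healthy, pyknosed or fragmented nuclei and pyknosed cells into mitotic or apoptotic. Tubulin, mitochondrial-mass and membrane-permeability phenotypes are per cents of healthy-nucleus cells.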
# [1] = 12 h, 0 µM, compound concentration 0 uM
# [2] = 12 h, 1 µM, compound concentration 1 uM
# [3] = 24 h, 0 µM, compound concentration 0 uM
# [4] = 24 h, 1 µM, compound concentration 1 uM
# [5] = 48 h, 0 µM, compound concentration 0 uM
# [6] = 48 h, 1 µM, compound concentration 1 uM
# [7] = 12 h, 10 µM, compound concentration 10 uM
# [8] = 24 h, 10 µM, compound concentration 10 uM
# [9] = 48 h, 10 µM, compound concentration 10 uM
structure (smiles),measurement,setting,value
COc1cc(C(N)=O)ccc1Nc1ncc2c(n1)N(CCC(C)C)[C@H](C)C(=O)N2C,Population Apoptotic (%),[1],47% and 52%
same,Population Fragmented Nuclei (%),[1],3% and 2%
same,Population Healthy Nuclei (%),[1],86% and 88%
same,Population Hoechst High Intensity Objects (%),[1],2%
same,Population Membrane Permeable-Phenotype (%),[1],4% and 10%
same,Population Mitochondria Different-Phenotype (%),[1],31% and 35%
same,Population Mitotic Cells (%),[1],52% and 47%
same,Population Normal (%),[1],97%
same,Population Pyknosed Nuclei (%),[1],10% and 9%
same,Population Tubulin-Different-Phenotype (%),[1],82% and 95%
same,Total Cell Count,[1],540 and 476
same,Population Apoptotic (%),[2],62% and 60%
same,Population Fragmented Nuclei (%),[2],1% and 4%
same,Population Healthy Nuclei (%),[2],73% and 75%
same,Population Hoechst High Intensity Objects (%),[2],8% and 7%
same,Population Membrane Permeable-Phenotype (%),[2],2%
same,Population Mitochondria Different-Phenotype (%),[2],38% and 28%
same,Population Mitotic Cells (%),[2],37% and 39%
same,Population Normal (%),[2],91% and 92%
same,Population Pyknosed Nuclei (%),[2],24% and 20%
same,Population Tubulin-Different-Phenotype (%),[2],64% and 58%
same,Total Cell Count,[2],432 and 456
same,Population Apoptotic (%),[3],67% and 50%
same,Population Fragmented Nuclei (%),[3],4% and 5%
same,Population Healthy Nuclei (%),[3],88%
same,Population Hoechst High Intensity Objects (%),[3],3% and 2%
same,Population Membrane Permeable-Phenotype (%),[3],1% and 2%
same,Population Mitochondria Different-Phenotype (%),[3],44% and 59%
same,Population Mitotic Cells (%),[3],32% and 50%
same,Population Normal (%),[3],96% and 97%
same,Population Pyknosed Nuclei (%),[3],6%
same,Population Tubulin-Different-Phenotype (%),[3],81% and 96%
same,Total Cell Count,[3],464 and 423
same,Population Apoptotic (%),[4],75% and 68%
same,Population Fragmented Nuclei (%),[4],5%
same,Population Healthy Nuclei (%),[4],69% and 76%
same,Population Hoechst High Intensity Objects (%),[4],8% and 6%
same,Population Membrane Permeable-Phenotype (%),[4],1%
same,Population Mitochondria Different-Phenotype (%),[4],34% and 32%
same,Population Mitotic Cells (%),[4],24% and 31%
same,Population Normal (%),[4],91% and 93%
same,Population Pyknosed Nuclei (%),[4],25% and 18%
same,Population Tubulin-Different-Phenotype (%),[4],38% and 35%
same,Total Cell Count,[4],461 and 420
same,Population Apoptotic (%),[5],72% and 75%
same,Population Fragmented Nuclei (%),[5],16% and 11%
same,Population Healthy Nuclei (%),[5],78% and 80%
same,Population Hoechst High Intensity Objects (%),[5],3%
same,Population Membrane Permeable-Phenotype (%),[5],1% and 3%
same,Population Mitochondria Different-Phenotype (%),[5],39% and 55%
same,Population Mitotic Cells (%),[5],28% and 24%
same,Population Normal (%),[5],96%
same,Population Pyknosed Nuclei (%),[5],5% and 7%
same,Population Tubulin-Different-Phenotype (%),[5],63% and 89%
same,Total Cell Count,[5],505 and 420
same,Population Apoptotic (%),[6],72% and 73%
same,Population Fragmented Nuclei (%),[6],8% and 11%
same,Population Healthy Nuclei (%),[6],72% and 76%
same,Population Hoechst High Intensity Objects (%),[6],5% and 4%
same,Population Membrane Permeable-Phenotype (%),[6],1%
same,Population Mitochondria Different-Phenotype (%),[6],14% and 17%
same,Population Mitotic Cells (%),[6],27% and 26%
same,Population Normal (%),[6],94% and 95%
same,Population Pyknosed Nuclei (%),[6],19% and 12%
same,Population Tubulin-Different-Phenotype (%),[6],24% and 20%
same,Total Cell Count,[6],520 and 517
C=CC(=O)Nc1cccc(C)c1Nc1ncc2cc(-c3c(Cl)c(OC)cc(OC)c3Cl)ccc2n1,Population Apoptotic (%),[2],39% and 35%
same,Population Fragmented Nuclei (%),[2],3%
same,Population Healthy Nuclei (%),[2],87%
same,Population Hoechst High Intensity Objects (%),[2],7% and 5%
same,Population Membrane Permeable-Phenotype (%),[2],2% and 1%
same,Population Mitochondria Different-Phenotype (%),[2],16% and 12%
same,Population Mitotic Cells (%),[2],60% and 64%
same,Population Normal (%),[2],92% and 94%
same,Population Pyknosed Nuclei (%),[2],8% and 9%
same,Population Tubulin-Different-Phenotype (%),[2],40% and 41%
same,Total Cell Count,[2],760 and 929
same,Population Apoptotic (%),[7],71% and 67%
same,Population Fragmented Nuclei (%),[7],4%
same,Population Healthy Nuclei (%),[7],71% and 77%
same,Population Hoechst High Intensity Objects (%),[7],20% and 14%
same,Population Membrane Permeable-Phenotype (%),[7],2% and 3%
same,Population Mitochondria Different-Phenotype (%),[7],42% and 39%
same,Population Mitotic Cells (%),[7],28% and 32%
same,Population Normal (%),[7],79% and 85%
same,Population Pyknosed Nuclei (%),[7],24% and 18%
same,Population Tubulin-Different-Phenotype (%),[7],55% and 47%
same,Total Cell Count,[7],374 and 381
same,Population Apoptotic (%),[4],35% and 39%
same,Population Fragmented Nuclei (%),[4],6% and 4%
same,Population Healthy Nuclei (%),[4],85% and 88%
same,Population Hoechst High Intensity Objects (%),[4],5% and 7%
same,Population Membrane Permeable-Phenotype (%),[4],1% and 0%
same,Population Mitochondria Different-Phenotype (%),[4],4% and 6%
same,Population Mitotic Cells (%),[4],64% and 60%
same,Population Normal (%),[4],94% and 92%
same,Population Pyknosed Nuclei (%),[4],7%
same,Population Tubulin-Different-Phenotype (%),[4],26% and 25%
same,Total Cell Count,[4],1252 and 1297
same,Population Apoptotic (%),[8],70% and 60%
same,Population Fragmented Nuclei (%),[8],5% and 3%
same,Population Healthy Nuclei (%),[8],71% and 77%
same,Population Hoechst High Intensity Objects (%),[8],17% and 11%
same,Population Membrane Permeable-Phenotype (%),[8],2% and 0%
same,Population Mitochondria Different-Phenotype (%),[8],32% and 24%
same,Population Mitotic Cells (%),[8],29% and 40%
same,Population Normal (%),[8],83% and 88%
same,Population Pyknosed Nuclei (%),[8],23% and 18%
same,Population Tubulin-Different-Phenotype (%),[8],32% and 29%
same,Total Cell Count,[8],453 and 428
same,Population Apoptotic (%),[6],12%
same,Population Fragmented Nuclei (%),[6],12% and 9%
same,Population Healthy Nuclei (%),[6],84% and 87%
same,Population Hoechst High Intensity Objects (%),[6],8% and 11%
same,Population Membrane Permeable-Phenotype (%),[6],5% and 2%
same,Population Mitochondria Different-Phenotype (%),[6],0% and 1%
same,Population Mitotic Cells (%),[6],87%
same,Population Normal (%),[6],91% and 88%
same,Population Pyknosed Nuclei (%),[6],2% and 3%
same,Population Tubulin-Different-Phenotype (%),[6],10% and 15%
same,Total Cell Count,[6],3082 and 2641
same,Population Apoptotic (%),[9],50% and 52%
same,Population Fragmented Nuclei (%),[9],5% and 3%
same,Population Healthy Nuclei (%),[9],84% and 85%
same,Population Hoechst High Intensity Objects (%),[9],11% and 8%
same,Population Membrane Permeable-Phenotype (%),[9],1%
same,Population Mitochondria Different-Phenotype (%),[9],8% and 9%
same,Population Mitotic Cells (%),[9],50% and 47%
same,Population Normal (%),[9],88% and 91%
same,Population Pyknosed Nuclei (%),[9],9% and 11%
same,Population Tubulin-Different-Phenotype (%),[9],12%
same,Total Cell Count,[9],751 and 603
